Results taken from ChEMBL document CHEMBL1255487, “Preclinical evaluation of the antifolate QN254, 5-chloro- N'6'-(2,5-dimethoxy-benzyl)-quinazoline-2,4,6-triamine, as an antimalarial drug candidate” (Antimicrob Agents Chemother, 2010).
The source made the active and inactive calls. The calls are words filed in the database; no cut-off is given here.

Tests used:
[1] = test system: Plasmodium berghei; assay: Antimalarial activity against Plasmodium berghei ANKA infected in NMRI mice (Mus musculus) assessed as reduction in parasitemia at 3 times 30 mg/kg, perorally measured on day 3 postinfection; format: functional; design: scale not given: the % may be the effect or the level left; settings: route oral
In short: (§1)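 P. berghei ANKA given intravenously to groups of 5 female NMRI mice (20–22 g): 0.2 ml of 1 × 10^8 parasitized erythrocytes/ml from a donor mouse. Oral dosing in 0.5% carboxymethyl cellulose. Parasitemia counted by microscopy. Activity is the control-minus-treated parasitemia difference, expressed as percent of untreated controls.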

[2] = test system: Plasmodium berghei; assay: Antimalarial activity against Plasmodium berghei ANKA infected in NMRI mice (Mus musculus) assessed as reduction in parasitemia at 3 times 100 mg/kg, perorally measured on day 3 postinfection; format: functional; design: scale not given: the % may be the effect or the level left; settings: route oral; in short: as §1
[3] = test system: Plasmodium berghei; assay: Antimalarial activity against Plasmodium berghei ANKA infected in NMRI mice (Mus musculus) assessed as survival rate at 15 mg/kg, perorally administered as single dose; format: functional; settings: route oral
In short: (§2)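 Infection: 5 female NMRI mice (20–22 g) per group, inoculated intravenously with 0.2 ml of donor blood at 1 × 10^8 parasitized erythrocytes/ml. Oral administration in 0.5% carboxymethyl cellulose. Survival time recorded up to 30 days after infection and averaged per group.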

[4] = test system: Plasmodium berghei; assay: Antimalarial activity against Plasmodium berghei ANKA infected in NMRI mice (Mus musculus) assessed as survival rate at 100 mg/kg, perorally administered as single dose; format: functional; settings: route oral; in short: as §2
[5] = test system: Plasmodium berghei; assay: Antimalarial activity against Plasmodium berghei ANKA infected in NMRI mice (Mus musculus) assessed as mean survival time at 3 times 60 mg/kg, perorally; format: functional, organism-based; design: dose 60 mg/kg
[6] = test system: Plasmodium berghei; assay: Antimalarial activity against Plasmodium berghei ANKA infected in NMRI mice (Mus musculus) assessed as mean survival time at 3 times 100 mg/kg, perorally; format: functional, organism-based; design: dose 100 mg/kg
[7] = test system: Plasmodium berghei; assay: Antimalarial activity against Plasmodium berghei ANKA infected in NMRI mice (Mus musculus) assessed as cure rate at 10 mg/kg, perorally administered as single dose […]; format: functional; settings: route oral
In short: (§3)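 Female NMRI mice (20–22 g), 5 per group, infected intravenously with 0.2 ml of 1 × 10^8 parasitized erythrocytes/ml from a fresh donor mouse. Compound suspended in 0.5% carboxymethyl cellulose and given orally. Survival followed to day 30 post-infection; an animal was scored cured if it survived to day 30 without parasites.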

[8] = test system: Plasmodium berghei; assay: Antimalarial activity against Plasmodium berghei ANKA infected in NMRI mice (Mus musculus) assessed as cure rate at 60 mg/kg, perorally administered as single dose […]; format: functional; settings: route oral; in short: as §3
[9] = test system: Plasmodium berghei; assay: Antimalarial activity against Plasmodium berghei ANKA infected in NMRI mice (Mus musculus) assessed as cure rate at 100 mg/kg, perorally administered as single dose measured on […]; format: functional; settings: route oral; in short: as §3
[10] = test system: Plasmodium berghei; assay: Antimalarial activity against Plasmodium berghei ANKA infected in NMRI mice (Mus musculus) assessed as cure rate at 3 times 30 mg/kg, perorally measured […]; format: functional; settings: route oral; in short: as §3
[11] = test system: Plasmodium berghei; assay: Antimalarial activity against Plasmodium berghei ANKA infected in NMRI mice (Mus musculus) assessed as cure rate at 3 times 60 mg/kg, perorally measured on day 3 postinfection; format: functional; settings: route oral; in short: as §3
[12] = test system: Mus musculus; assay: Toxicity in NMRI mice (Mus musculus) infected with Plasmodium berghei ANKA at 10 mg/kg, perorally administered as single dose measured up to 30 days postinfection; format: organism-based; design: dose 10 mg/kg, route oral; settings: in vivo, po, 720 h
[13] = test system: Mus musculus; assay: Toxicity in NMRI mice (Mus musculus) infected with Plasmodium berghei ANKA at 15 mg/kg, perorally administered as single dose measured up to 30 days postinfection; format: organism-based; design: dose 15 mg/kg, route oral; settings: in vivo, po, 720 h
[14] = test system: Mus musculus; assay: Toxicity in NMRI mice (Mus musculus) infected with Plasmodium berghei ANKA at 30 mg/kg, perorally administered as single dose measured up to 30 days postinfection; format: organism-based; design: dose 30 mg/kg, route oral; settings: in vivo, po, 720 h
[15] = test system: Mus musculus; assay: Toxicity in NMRI mice (Mus musculus) infected with Plasmodium berghei ANKA at 100 mg/kg, perorally administered as single dose measured up to 30 days postinfection; format: organism-based; design: dose 100 mg/kg, route oral; settings: in vivo, po, 720 h
[16] = test system: Mus musculus; assay: Toxicity in NMRI mice (Mus musculus) infected with Plasmodium berghei ANKA at 3 times 30 mg/kg, perorally measured up to 30 days postinfection; format: organism-based; design: dose 30 mg/kg, route oral; settings: in vivo, po, 720 h
[17] = test system: Mus musculus; assay: Toxicity in NMRI mice (Mus musculus) infected with Plasmodium berghei ANKA at 3 times 60 mg/kg, perorally measured up to 30 days postinfection; format: organism-based; design: dose 60 mg/kg, route oral; settings: in vivo, po, 720 h
[18] = test system: Mus musculus; assay: Toxicity in NMRI mice (Mus musculus) infected with Plasmodium berghei ANKA at 3 times 100 mg/kg, perorally measured up to 30 days postinfection; format: organism-based; design: dose 100 mg/kg, route oral; settings: in vivo, po, 720 h
[19] = AUC (0 to 24 hrs) in Wistar rat at 50 mg/kg, po; format: ADME, organism-based; design: time < 24 hr, dose 50 mg/kg, route oral; settings: plasma
[20] = test system: Rattus norvegicus; assay: Toxicity in Wistar rat assessed as occurrence of inflammatory changes in gastric tract at => 50 mg/kg, po after 2 weeks; format: organism-based, Stomach; design: dose 50 mg/kg, route oral; settings: in vivo, 336 h
In short: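 Male Wistar rats, about 10 weeks old (254–292 g), 5 per group, gavaged daily with 50, 150 or 500 mg/kg/day. Vehicle was 10% of 1% aqueous Solutol HS15 plus 90% of 0.5% aqueous methylcellulose; exploratory 2-week design. Clinical observations, body weight, food intake, hematology, clinical chemistry and gross pathology recorded. Histopathology covered gross lesions and selected organs in the control and low-dose groups.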

[21] = test system: Plasmodium falciparum; assay: Antimalarial activity against pyrimethamine-resistant Plasmodium falciparum clinical isolate harboring S108N, N51I mutation in DHFR assessed as decrease in parasitaemia; format: functional, organism-based
In short: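 P. falciparum grown in RPMI 1640 with 10% (v/v) human serum, 25 mM bicarbonate, 2 mM glutamine, 25 mM HEPES, 5 nM para-aminobenzoic acid and 23 nM folic acid. Parasites exposed to a concentration series. Read-out is [3H]hypoxanthine incorporation into nucleic acid. IC50 taken from non-linear regression of the dose–response curve.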

[22] = AUC in CD-1 mouse at 25 mg/kg, po; format: ADME, organism-based; design: dose 25 mg/kg, route oral; settings: plasma
In short: (§4)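 Mice dosed with 25 mg/kg p.o. as a 2.5 mg/ml suspension in 0.5% CMC, or with 5 mg/kg i.v. at 1 mg/ml in 10% NMP, 30% PEG 400 and 60% of 10% vitamin E-TPGS. Blood sampled at several time points. Plasma extracted with acidified acetonitrile (8:1) and quantified by LC-MS, LLOQ 12 ng/ml.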

[23] = AUC in Wistar rat at 25 mg/kg, po; format: ADME, organism-based; design: dose 25 mg/kg, route oral; settings: plasma
In short: (§5)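 Rats dosed with 25 mg/kg p.o. as a 2.5 mg/ml suspension in 0.5% CMC, or with 5 mg/kg i.v. at 1 mg/ml in 10% NMP, 30% PEG 400 and 60% of 10% vitamin E-TPGS. Plasma sampled over time, extracted with acidified acetonitrile (8:1) and quantified by LC-MS, LLOQ 12 ng/ml.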

[24] = Oral bioavailability in Wistar rat at 25 mg/kg; format: ADME, organism-based; settings: in vivo; in short: as §5
[25] = Volume of distribution in CD-1 mouse at 5 mg/kg, iv; format: ADME, organism-based; design: dose 5 mg/kg, route intravenous; settings: in vivo; in short: as §4
[26] = Clearance in CD-1 mouse at 5 mg/kg, iv; format: ADME, organism-based; design: dose 5 mg/kg, route intravenous; settings: in vivo; in short: as §4
[27] = Clearance in Wistar rat at 5 mg/kg, iv; format: ADME, organism-based; design: dose 5 mg/kg, route intravenous; settings: in vivo; in short: as §5
[28] = Half life in Wistar rat at 5 mg/kg, iv; format: ADME, organism-based; design: dose 5 mg/kg, route intravenous; settings: in vivo; in short: as §5
[29] = AUC (0 to 24 hrs) in NMRI mouse at 26.5 mg/kg, po; settings: plasma

Compound: COc1ccc(OC)c(CNc2ccc3nc(N)nc(N)c3c2Cl)c1
- Activity [1]: >99.99%
- Activity [2]: >99.99%
- Survival [3]: 6 days
- Survival [4]: 23.4 days
- Activity [5]: inactive
- Activity [6]: inactive
- Activity [7]: 0%
- Activity [8]: 0%
- Activity [9]: 50%
- Activity [10]: 80%
- Activity [11]: 60%
- Activity [12]: 0%
- Activity [13]: 0%
- Activity [14]: 0%
- Activity [15]: 0%
- Activity [16]: 0%
- Activity [17]: 40%
- Activity [18]: 80%
- AUC(0-t) at 24 h [19]: 27600 ng·h/mL
- Activity [20]: Toxic
- IC50 [21]: 4.48 nM
- AUC [22]: 44.6 µM·h
- AUC [23]: 67.3 µM·h
- bioavailability [24]: 63%
- Vd [25]: 2.85 L/kg
- clearance [26]: 51.1 mL/min/kg
- clearance [27]: 17 mL/min/kg
- half-life [28]: 3.5 h
- AUC(0-t) at 24 h [29]: 17000 ng·h/mL
